TNAP act DEA: activators of human TNAP at intermediate phosphate acceptor; 64,000 tested, under 10 active; purified TNAP, CDP-star luminescence, 100 mM DEA, 30 min; active compounds read high; scale: 0 levamisole-inhibited, 1 vehicle-only enzyme; activation factor at 20 µM; P05186;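 active = activation factor of at least 2 at 20 µM, relative to controls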
M1 antag: blocks the rat M1 muscarinic receptor response to acetylcholine; 3.4% of 64,000 active; B-score at 10 µM; CHO-M1 cells, Fluo-4 calcium, ACh EC80 antagonist mode; active compounds read low; P08482;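 active = calcium fluorescence response, raw or row-and-column corrected B-score, differing from the plate sample mean either way at a set confidence level, mostly lower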
D1 allo mod: D1 dopamine receptor (human) allosteric modulation; P21728; HEK293 D1, CRE-luciferase, dopamine EC30 potentiation; actives deviate in either direction; B-score at 10 µM; 5.9% of 58,000 active; AID 641;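 active = luminescence count or its row- and column-corrected plate score outside the 99.7% band of the plate's sample wells, on either side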
S1P3 agonist: agonists of human S1P3 receptor | Q99500 | S1P3 NFAT-BLA reporter cells, agonism, FRET ratio; relative to 1 µM S1P, basal subtracted | activation, % at 4.5 µM | 0.1% of 60,000 active;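 active = activation above the screen-wide mean plus 3 SD, cut at about 4.5% in these data, passing the limit was not always enough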
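material = human S1P3 NFAT-BLA reporter CHO cells | schedule = 4 h compound at 37 °C, 2 h substrate at RT | measured by = fluorescent BLA substrate, ex 405 nm, em 460/535 nm ratio | controls = 1 µM S1P reference | replication = primary once, confirmation triplicate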
S1P1 ag-PAM: activates or potentiates agonism at human S1P1 receptor. 0.57% of 56,000 active. P21453. S1P1 CRE-bla cells, forskolin, beta-lactamase FRET, potentiator mode; S1P1 agonist co-added at EC20, 2 nM; 100% = saturating reference agonist, 0% = basal. activation, % at 9.5 µM;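 active = activation above a cutoff set at the mean activation of all tested compounds plus 3 SD, cut at about 54% in these data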;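 also: forskolin at 4 µM as EC80 and the EC20 agonist is SEW2871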
Target sequence (P21453 whole entry, looked up): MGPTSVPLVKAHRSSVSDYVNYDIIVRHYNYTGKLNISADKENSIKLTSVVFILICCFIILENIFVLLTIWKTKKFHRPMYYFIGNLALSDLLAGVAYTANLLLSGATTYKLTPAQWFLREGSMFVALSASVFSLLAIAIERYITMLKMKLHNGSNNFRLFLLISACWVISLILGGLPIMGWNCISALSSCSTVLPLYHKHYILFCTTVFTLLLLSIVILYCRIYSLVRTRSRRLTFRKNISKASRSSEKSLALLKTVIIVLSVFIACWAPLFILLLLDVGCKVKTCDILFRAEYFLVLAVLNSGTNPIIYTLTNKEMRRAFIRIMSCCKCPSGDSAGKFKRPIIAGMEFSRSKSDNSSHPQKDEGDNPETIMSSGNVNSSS
M1 agonist: M1 muscarinic receptor agonism; 3% of 64,000 active; B-score at 10 µM; CHO-M1 cells, Fluo-4 calcium fluorescence, agonist mode; active compounds read high;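 active = fluorescence rise, raw or as B-score row- and column-corrected plate score, outside the 99.7% band of its plate's samples, either direction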
D1 mod confirm: confirmation of human D1 dopamine receptor allosteric modulators; shares compounds with D1 allo mod; HEK293 D1 CRE-luciferase, dopamine EC30 potentiation; active compounds read high; luminescence at 10 µM; 88% of 2,200 active; AID 642;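 active = luminescence in either of two replicates above the same-plate mean plus 3 SD of the low-dose dopamine control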
D1 no dopamine: D1 (human) signaling in absence of dopamine | shares compounds with D1 allo mod | 0.8% of 1,900 active | luminescence at 10 µM | HEK293 D1 CRE-luciferase, luminescence, no dopamine; active compounds read high; in the data active = luminescence above about 3900
Isoprot counter: isoproterenol response counter-screen activity for D1 modulators; 63% of 2,200 active; AID 647; luminescence at 10 µM; HEK293 D1 CRE-luciferase, isoproterenol EC30 counter-screen; active compounds read high; shares compounds with D1 allo mod;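 active = luminescence in either replicate above plate mean of wells with a partly effective reference agonist dose plus 3 SD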;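 also: isoproterenol raises cAMP through native beta-adrenoceptor Gs so signal bypasses D1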
Of the large screens only hits and unclear results are named; the others gave an inactive call (follow-up assays come after a bar, where shown). A selection: hits, their analogues and other compounds. The true share with any hit is near 11%.

Cc1ccc(S(=O)(=O)N2CC3CCC2C3)cc1 (stereo not given)	D1 allo mod 4.37 | D1 mod confirm 6724 | Isoprot counter inactive
NC(=O)C(F)(F)C12OC3C4C5CC(C6C5C3C61)C42 (stereo not given)	none
COc1ccc(-c2nn3c(-c4ccncc4)nnc3s2)cc1OC	none
Cc1ccccc1Cn1c(-c2cncs2)nc2ccccc21	D1 allo mod 14 | D1 mod confirm 20248 | Isoprot counter 3224
Cc1c(NC(=O)CN2C(=O)c3ccccc3C2=O)c(=O)n(-c2ccccc2)n1C	D1 allo mod 3.73 | D1 mod confirm inactive | D1 no dopamine inactive | Isoprot counter inactive
Fc1ccccc1CSc1nnc(-c2ccccc2)o1	none (no result: S1P1 ag-PAM)
O=c1[nH]c(Cn2nnc(-c3ccccc3)n2)nc2scc(-c3ccccc3)c12	none (no result: D1 allo mod)
Cc1ccc2cccc(NC(=O)C(F)(F)F)c2n1	none
CC1(C)Cc2c(C#N)c(N)sc(=S)c2CO1	D1 allo mod 9.11 | D1 mod confirm 17212 | D1 no dopamine inactive | Isoprot counter 3788
COc1cccc(-c2cc(C(F)(F)F)n3ncc(C(=O)O)c3n2)c1	none
Brc1cnc(N2CCCC2)nc1N1CCOCC1	D1 allo mod 6 (no result: TNAP act DEA) | D1 mod confirm 18712 | D1 no dopamine inactive | Isoprot counter 4252
CCOC(=O)CCCNC(=O)COC(=O)CCC(=O)c1ccc(F)cc1	none
O=C(c1cc2ccccc2o1)N1CCN=C1SCc1cccc(F)c1	none
CC(=O)Nc1nc2ccccc2n1CCN(C)C	none
Cc1noc(C)c1CSc1nnc(-c2ccncc2)n1-c1cccc(Cl)c1C	none
COc1cccc(OC)c1NC(=O)Cc1nn(C)c(=O)c2ccccc12	none
CCOC(=O)c1c(NC(=O)Cc2cccs2)sc(C)c1C	D1 allo mod 13 | D1 mod confirm 15008 | D1 no dopamine inactive | Isoprot counter 4084
COC(=O)c1c(-c2cccs2)csc1NC(=O)c1cccnc1	none (no result: D1 allo mod)
COC(=O)c1c(NC(=O)Cc2cccs2)sc2c1CCC(C)C2 (stereo not given)	D1 allo mod 4.9 | D1 mod confirm 8816 | D1 no dopamine inactive | Isoprot counter inactive
N#Cc1c(N)sc(=S)c2c1CCN(Cc1ccccc1)C2	none
Brc1cccc(-c2nnc3n2CCCCC3)c1	none
Cc1csc(NC(=O)C2CCCN(S(=O)(=O)c3ccc(Br)s3)C2)n1 (stereo not given)	none (no result: D1 allo mod, S1P3 agonist, S1P1 ag-PAM)
CC1=C(C(=O)OC(C)C)C(c2cccc(F)c2)N2C(=O)C(C)SC2=N1 (stereo not given)	none
COc1ccc(-c2nc(C(N)=O)c3[nH]c(=O)n(-c4cccc(C)c4)c3n2)c(OC)c1	D1 allo mod 7.73 | D1 mod confirm 10376 | D1 no dopamine inactive | Isoprot counter 4292
CC(=O)c1cc(C#N)c(SCC(=O)OC(C)(C)C)nc1C	D1 allo mod 3.39 | D1 mod confirm 10808 | D1 no dopamine inactive | Isoprot counter inactive
CCOC(=O)C1=C(C)OC(N)=C(C#N)C1c1cc(OC)c2c(c1)OCO2 (stereo not given)	none
C/C(N)=C(/C#N)C(=O)CSc1nnc(SCc2ccc(Cl)cc2)s1	D1 allo mod 6.7, S1P1 ag-PAM 60.0 | D1 mod confirm 6760 | D1 no dopamine inactive | Isoprot counter inactive
CCOC(=O)c1[nH]c2ccc(OC)cc2c1NC(=O)CN1CCSCC1	D1 allo mod 2.3 | D1 mod confirm 6220 | D1 no dopamine inactive | Isoprot counter 3496
CCc1nnc2c3cnn(-c4ccc(C)c(C)c4)c3ncn12	none (no result: D1 allo mod, S1P3 agonist, S1P1 ag-PAM)
